Measurements published in ChEMBL document CHEMBL1122512, “Investigations on the chemistry of berbanes. 10. Synthesis of raunescinone analogues with hypotensive and antihypertensive activity” (1984).

How the values were obtained:
Mus musculus [1] = species on record: Mus musculus; experiment: Compound was evaluated for its lack of depresant effect on the CNS as measured by the forced coordinated motor activity on 10 mice; type: functional
Mus musculus [2] = experiment: Lack of depressant effect on the CNS as measured by the forced coordinated motor activity on mice was expressed as time elapsed from dosing required to obtain maximum hypotensive or antihypertensive effect; type: functional, Central nervous system
Rattus norvegicus [3] = experiment: Change in heart rate after 3 hours of dosing was measured in conscious normotensive male rats at a dose of 5 mg/kg administered intraperitoneally in 5 rats; type: functional; details: route intraperitoneal
Method in brief: (§1)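 Heart rate was recorded electronically through the blood-pressure recorder during tail-cuff measurement in conscious normotensive male rats (250–300 g), restrained in Plexiglass tubes at 37 °C. Dosing was intraperitoneal, and change from the pre-dose rate was followed to 48 h.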

Rattus norvegicus [4] = experiment: Change in heart rate after 48 hours of dosing was measured in conscious normotensive male rats at a dose of 5 mg/kg administered intraperitoneally in 5 rats; type: functional; details: route intraperitoneal; method in brief: as §1
Rattus norvegicus [5] = experiment: Change in heart rate after 6 hours of dosing was measured in conscious normotensive male rats at a dose of 5 mg/kg administered intraperitoneally in 5 rats; type: functional; details: route intraperitoneal; method in brief: as §1
Rattus norvegicus [6] = experiment: Systolic blood pressure was measured prior to dosing in conscious normotensive male rats at a dose of 5 mg/kg administered intraperitoneally in 5 rats; type: functional; details: route intraperitoneal
Method in brief: (§2)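 Conscious normotensive male rats (250–300 g) were restrained in Plexiglass tubes kept at 37 °C. Systolic pressure was read indirectly at the tail root using a tail cuff and a sphygmomanometer with a crystal-microphone pulse pick-up. Dosing was intraperitoneal, and change from the pre-dose value was followed to 48 h.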

Rattus norvegicus [7] = experiment: Change in blood pressure after 12 hours of dosing was measured in conscious normotensive male rats at a dose of 5 mg/kg administered intraperitoneally in 5 rats; type: functional; details: route intraperitoneal; method in brief: as §2
Rattus norvegicus [8] = experiment: Change in blood pressure after 18 hours of dosing was measured in conscious normotensive male rats at a dose of 5 mg/kg administered intraperitoneally in 5 rats; type: functional; details: route intraperitoneal; method in brief: as §2
Rattus norvegicus [9] = experiment: Change in blood pressure after 24 hours of dosing was measured in conscious normotensive male rats at a dose of 5 mg/kg administered intraperitoneally in 5 rats; type: functional; details: route intraperitoneal; method in brief: as §2
Rattus norvegicus [10] = experiment: Change in blood pressure after 3 hours of dosing was measured in conscious normotensive male rats at a dose of 5 mg/kg administered intraperitoneally in 5 rats; type: functional; details: route intraperitoneal; method in brief: as §2
Rattus norvegicus [11] = experiment: Change in blood pressure after 48 hours of dosing was measured in conscious normotensive male rats at a dose of 5 mg/kg administered intraperitoneally in 5 rats; type: functional; details: route intraperitoneal; method in brief: as §2
Rattus norvegicus [12] = experiment: Change in blood pressure after 6 hours of dosing was measured in conscious normotensive male rats at a dose of 5 mg/kg administered intraperitoneally in 5 rats; type: functional; details: route intraperitoneal; method in brief: as §2
Rattus norvegicus [13] = experiment: Change in heart rate after 12 hours of dosing was measured in conscious normotensive male rats at a dose of 5 mg/kg administered intraperitoneally in 5 rats; type: functional; details: route intraperitoneal; method in brief: as §1
Rattus norvegicus [14] = experiment: Change in heart rate after 18 hours of dosing was measured in conscious normotensive male rats at a dose of 5 mg/kg administered intraperitoneally in 5 rats; type: functional; details: route intraperitoneal; method in brief: as §1
Rattus norvegicus [15] = experiment: Change in heart rate after 24 hours of dosing was measured in conscious normotensive male rats at a dose of 5 mg/kg administered intraperitoneally in 5 rats; type: functional; details: route intraperitoneal; method in brief: as §1
Rattus norvegicus [16] = experiment: Heart rate was measured prior to dosing in conscious normotensive male rats at a dose of 5 mg/kg administered intraperitoneally in 5 rats; type: functional; details: route intraperitoneal; method in brief: as §1
[17] = Ratio of performance time under the effect and corresponding control performance time; type: functional
Method in brief: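 Female mice (20–25 g), in groups of 10, were trained on a 3 cm rod at 15 rpm and tested 6 h after intraperitoneal dosing. The activity ratio is the group performance time under drug divided by the control group performance time.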

In the case of `COC(=O)[C@H]1[C@H]2C[C@@H]3c4[nH]c5cc(OC)ccc5c4CCN3C[C@H]2C[C@@H](OC(=O)c2cc(OC)c(OC)c(OC)c2)[C@@H]1OC` [RESERPINE], the Group performance time (Mus musculus [1]) is reported as 9 s, the Time (Mus musculus [2]) is reported as 6 h and the “Change in heart rate” value (Rattus norvegicus [3]) is reported as -34. The “Change in heart rate” value (Rattus norvegicus [4]) was -10, the “Change in heart rate” value (Rattus norvegicus [5]) was -44 and the BP (Rattus norvegicus [6]) was 117 mmHg. The “Change in BP” value (Rattus norvegicus [7]) was -16, the “Change in BP” value (Rattus norvegicus [8]) was -10 and the “Change in BP” value (Rattus norvegicus [9]) was -12. For the same compound, the “Change in BP” value (Rattus norvegicus [10]) was -18, the “Change in BP” value (Rattus norvegicus [11]) was -7 and the “Change in BP” value (Rattus norvegicus [12]) was -23. For the same compound, the “Change in heart rate” value (Rattus norvegicus [13]) was -40, the “Change in heart rate” value (Rattus norvegicus [14]) was -40 and the “Change in heart rate” value (Rattus norvegicus [15]) was -32. The Heart rate (Rattus norvegicus [16]) was 364 beats min-1 and the Activity ratio [17] was < 0.08.
